These results are taken from ChEMBL document CHEMBL4196141, “Improved Antibacterial Activity of the Marine Peptide N6 against Intracellular Salmonella Typhimurium by Conjugating with the Cell-Penetrating Peptide Tat11 via a Cleavable Linker” (J Med Chem, 2018).

Values after ≈ are worked out from the molar mass of the structure shown. Active and inactive are the calls of the source. The calls are words filed in the database; no cut-off is given here. Positions of bridges follow the written chain, without caps; N, C: chain ends. Residues, ends and D or L forms follow the SMILES beside them.

Series [1] relates to Salmonella typhimurium. Briefly: Antibacterial activity against Salmonella typhimurium ATCC 14028 using 1 hr cathepsin B pre-treated compound followed by incubation for 16 to 18 hrs at pH 5 by broth microdilution method. Type of series: functional, Salmonella enterica subsp. enterica serovar Typhimurium. The settings on record: Salmonella enterica. In short, it runs like this: (§1)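 Cathepsin B (bovine spleen, 10 µg/mL) was added for 1 h at 37 °C, and the reaction was stopped with 9 volumes of MHB. MIC was then run by broth microdilution (5 × 10^5 CFU/mL, 16–18 h, 37 °C) in medium adjusted to pH 5.0.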
On the technique in general: Dilution methods test growth across graded concentrations, often in twofold steps.

The test system of series [2] is Salmonella typhimurium. The experiment in a line: Antibacterial activity against Salmonella typhimurium ATCC 14028 infected in ICR mouse model of peritonitis assessed as reduction colony forming units in intracellular fluids at 1 umol/kg, ip dosed at 2 hrs post infection and measured after 10 hrs post dose. It is filed as functional, Salmonella enterica subsp. enterica serovar Typhimurium. In a few lines:
(§2)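 Six-week-old female ICR mice (six per group) received ip S. Typhimurium ATCC14028 (5 × 10^5 CFU, 0.5 mL). Peptide was given ip 2 h post-infection and mice were killed 10 h after treatment. Peritoneum was lavaged with 5 mL ice-cold PBS and total CFU counted. For intracellular CFU, pelleted cells were treated with 100 µg/mL gentamicin for 1 h at 37 °C, washed, lysed and plated. PBS served as negative control, ciprofloxacin as positive.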

The nature of series [3]: Induction of hemolysis in mouse RBC at 100 uM incubated for 1 hrs at 37 degC. It is filed as cell-based, Erythrocyte. The following applies: red blood cells (erythrocytes), read-out: Activity. In a few lines: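 Fresh mouse erythrocytes were washed three times in 0.9% NaCl, and an 8% suspension was incubated with peptide (2-fold dilutions, 100 to 0.3125 µM) for 1 h at 37 °C. Released hemoglobin was read at 540 nm. 1% Triton X-100 defined 100% lysis; polymyxin served as positive control and NaCl as negative.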

Series [4] can be described thus: Drug uptake in mouse RAW264.7 using FITC-labeled compound at 5 uM incubated for 2 hrs by flow cytometry. Type of series: ADME, cell-based. The following applies: raw264.7, 2 h. In short, it runs like this: (§3)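 Confluent RAW264.7 cells were resuspended in PBS and incubated at 37 °C with 5 µM FITC-labeled peptide. Samples taken at 0.5 h and 2 h were quenched with 0.4% Trypan blue for extracellular fluorescence. Uptake (percent internalized cells) was read by flow cytometry, with free FITC as negative control.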
Background: Flow cytometry measures light scatter and fluorescence of single cells or particles in a stream.

Series [5] can be described thus: Cytotoxicity in mouse RAW264.7 assessed as cell survival at 100 uM incubated for 8 hrs by MTT assay. It is filed as cell-based. The following applies: RAW264.7 cells, read-out: Survival. In short, it runs like this: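 RAW264.7 cells seeded at 2.5 × 10^4 cells/well, cultured 24 h, then exposed for 8 h to 2-fold dilutions from 100 to 0.625 µM. MTT at 5 mg/mL added for 4 h, formazan dissolved in DMSO, absorbance read at 570 nm. Untreated cells served as control. Samples run in triplicate.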

For series [6], the system named is Salmonella typhimurium. The experiment in a line: Antibacterial activity against Salmonella typhimurium ATCC 14028 infected in ICR mouse model of peritonitis assessed as reduction colony forming units in total peritoneal fluids at 1 umol/kg, ip dosed at 2 hrs post infection and measured after 10 hrs post dose. Type of series: functional, Salmonella enterica subsp. enterica serovar Typhimurium. In a few lines: as §2

A short description of series [7]: Drug uptake in mouse RAW264.7 using FITC-labeled compound at 5 uM incubated for 0.5 hrs by flow cytometry. The following applies: raw264.7, 0.5 h. Type of series: ADME, cell-based. In a few lines:
as §3

Series [8] deals with Salmonella typhimurium. The experiment in a line: Antibacterial activity against Salmonella typhimurium ATCC 14028 using 1 hr cathepsin B pre-treated compound at pH 5 incubated for 16 to 18 hrs at by broth microdilution method. Type of series: functional, Salmonella enterica subsp. enterica serovar Typhimurium. The settings on record: Salmonella enterica. In a few lines: as §1

Series [9] has as its system Salmonella typhimurium. The experiment in a line: Antibacterial activity against Salmonella typhimurium ATCC 14028 incubated for 16 to 18 hrs at pH 7.2 by broth microdilution method. The settings on record: Salmonella enterica. Type of series: functional, Salmonella enterica subsp. enterica serovar Typhimurium. In short, it runs like this:
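Broth microdilution in MH broth. S. Typhimurium ATCC14028 was grown overnight at 37 °C to semi-log phase, pelleted, and diluted to OD600 0.01; final inoculum was 5 × 10^5 CFU/mL. Plates were incubated 16–18 h at 37 °C. MIC is the lowest peptide concentration with no visible growth. Data are in duplicate from at least two independent experiments.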

Series [10] deals with Salmonella typhimurium. Briefly: Antibacterial activity against Salmonella typhimurium ATCC 14028 infected in ICR mouse model of peritonitis assessed as mouse survival at 1 umol/kg, ip dosed at 0.5 and 8 hrs post infection and measured daily for 7 days.
The nature of series [11]: Drug localisation in cytosol of mouse RAW264.7 using FITC-labeled compound at 5 uM incubated for 2 hrs by confocal microscopy. It is filed as ADME, cell-based. In short, it runs like this: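 RAW264.7 cells were plated for 18 h at 37 °C, then given 5 µM FITC or FITC-labeled peptide for 2 h. Nuclei were stained with Hoechst 33342 and membranes with FM 4-64 (each 5 µg/mL) for 30 min at 37 °C. Cells were PBS-washed and imaged by confocal fluorescence microscopy.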

For series [12], the system named is Salmonella typhimurium. Briefly: Antibacterial activity against Salmonella typhimurium ATCC 14028 infected in ICR mouse model of peritonitis assessed as reduction colony forming units in kidney at 1 to 2 umol/kg, ip dosed at 2 hrs post infection and measured after 10 hrs post dose. Type of series: functional, Salmonella enterica subsp. enterica serovar Typhimurium. In short, it runs like this:
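Female ICR mice, six weeks old (six per group), were infected ip with S. Typhimurium ATCC14028 (5 × 10^5 CFU, 0.5 mL). Peptide was given ip at 1, 1.5 or 2 µmol/kg 2 h post-infection. Mice were killed 10 h after treatment, and kidneys and spleens were homogenized in sterile PBS for CFU counts of translocated bacteria. PBS-treated mice served as negative control, ciprofloxacin-treated mice as positive.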

In series [13] the test system is Salmonella typhimurium. Briefly: Bactericidal activity against 2 hrs-gentamicin pre-exposed Salmonella typhimurium ATCC 14028 assessed as effect on bacterial re-growth at 10 uM measured within 6 hrs. Type of series: functional, organism-based. The settings on record: Salmonella enterica subsp. enterica serovar Typhimurium. In a few lines:
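RAW264.7 cells in DMEM/10% FBS were infected with S. Typhimurium ATCC14028 at MOI 10 for 1 h, then given 100 µg/mL gentamicin for 2 h at 37 °C and washed. Cells were treated with 10 µM agent for 1, 3, 6, 9 and 12 h, lysed with 0.1% Triton X-100, and surviving intracellular bacteria were serially diluted and plated for CFU.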

As usually defined, the MIC is the least concentration at which growth counts as inhibited. `CC(C)[C@@H]1NC(=O)CNC(=O)[C@H](CC(N)=O)NC(=O)[C@H](CCCNC(=N)N)NC(=O)[C@H](Cc2ccc(O)cc2)NC(=O)[C@H](C(C)C)NC(=O)[C@@H](NC(=O)[C@@H](NC(=O)[C@H](CC(N)=O)NC(=O)[C@H](Cc2c[nH]c3ccccc23)NC(=O)[C@H](C)NC(=O)[C@H](Cc2ccccc2)NC(=O)CN)C(C)C)CSSC[C@@H](C(=O)N[C@@H](Cc2cnc[nH]2)C(=O)N[C@@H](CCCNC(=N)N)C(=O)N[C@@H](CCCNC(=N)N)C(=O)N[C@@H](C)C(=O)N[C@@H](CC(N)=O)C(=O)O)NC(=O)[C@H](C(C)C)NC(=O)[C@H](CCCNC(=N)N)NC1=O` (H-GFAWNVCVYRNGVRVCHRRAN-OH; disulfide 7-16): the MIC was found to be 13 µM (≈ 32.1 µg/mL) in [1], 1.62 µM (≈ 4.01 µg/mL) in series [8] and 0.81 µM (≈ 2.01 µg/mL) in series [9]. The Activity in series [2] stood at 0.43 log10CFU; in series [6], 1.01 log10CFU; in [10], 33.4%; in [12], 0.6 log10CFU. In series [3], the hemolysis at 1 h, 100 µM was 2.06%. The values for the Drug uptake in series [4], in [7] and in [11] were 71.9%, 28.7% and “Not Active”, respectively. The viability at 8 h, 100 µM in [5] was found to be 94.6%. Also, the result in series [13] was inactive.
On to `O=C(O)c1cn(C2CC2)c2cc(N3CCNCC3)c(F)cc2c1=O` [CIPROFLOXACIN], for which, in series [10], the Activity was determined as 100%.
